TDP2 absorb: human TDP2 enzyme inhibitors, primary screen, biochemical, epi absorbance, recombinant enzyme; Tyrosyl-DNA phosphodiesterase 2 (Homo sapiens), O95551; T5PNP hydrolysis, p-nitrophenol absorbance 415 nm; inhibition, % at 12.8 µM; actives 0.34% (n = 370,000); AID 720702, 2013;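 active means inhibition above the mean of all tested compounds plus 3 SD, set per campaign, cut at about 25% in these data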;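 further: 0% = DMSO with enzyme and 100% = buffer with substrate but no TDP2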
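Material: recombinant human TDP2; quantity: TDP2 enzyme at 120 nM final; medium: Tris-HCl pH 7.5 with MgCl2; compound: single concentration, 12.8 µM nominal, with 1% DMSO; incubation: 2 h enzyme incubation at 37 °C; signal: epi absorbance; measure: percent inhibition; benchmarks: high control without enzyme, low control DMSO plus TDP2; repeats: singlicate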
SIAE inh: human SIAE inhibitors, primary screen, biochemical, fluorescence polarization, FP-Rh probe, 1536-well HTS; actives 0.69% (n = 370,000); inhibition, % at 9.66 µM; SIAE FP-Rh probe binding; Sialate O-acetylesterase (Homo sapiens), Q9HAT2;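 active means inhibition above a cutoff: mean of compounds within the control limits plus 3 SD of those, cut at about 17% in these data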;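 further: 0% = plate median of compound wells and 100% = probe without SIAE protein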
Target sequence (Q9HAT2 whole entry, looked up): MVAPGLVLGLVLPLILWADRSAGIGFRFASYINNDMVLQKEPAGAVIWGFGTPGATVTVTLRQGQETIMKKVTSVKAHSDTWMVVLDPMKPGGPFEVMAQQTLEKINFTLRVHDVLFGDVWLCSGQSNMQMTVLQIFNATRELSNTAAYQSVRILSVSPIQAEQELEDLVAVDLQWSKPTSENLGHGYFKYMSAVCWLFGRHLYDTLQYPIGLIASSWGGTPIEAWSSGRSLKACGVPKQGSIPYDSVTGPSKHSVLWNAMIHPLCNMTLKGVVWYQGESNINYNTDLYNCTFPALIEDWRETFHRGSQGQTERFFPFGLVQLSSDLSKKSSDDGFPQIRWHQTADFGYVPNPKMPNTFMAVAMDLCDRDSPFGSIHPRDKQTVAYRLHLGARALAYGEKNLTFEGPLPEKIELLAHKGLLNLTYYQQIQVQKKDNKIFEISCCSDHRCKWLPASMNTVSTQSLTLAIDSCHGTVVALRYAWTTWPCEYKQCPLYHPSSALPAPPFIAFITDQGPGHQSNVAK
TCR CD3 inh: inhibitors of human TCR-CD3 interaction, primary screen, biochemical, fluorescence, TAMRA-labeled TCR probe. T-cell receptor (TCR). inhibition, % at 9.4 µM. actives 0.37% (n = 360,000). AID 651800, 2012; in the data active means inhibition above about 19%;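 further: recombinant mutant TCR 2C K166C tagged with TAMRA read by polarization; 0% = receptor in buffer alone and 100% = receptor with positive control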
GSTO1 inh: inhibitors of recombinant GSTO1, primary screen, counter-screen for RBBP9 inhibitor project, biochemical, fluorescence polarization; inhibition, % at 5.96 µM; actives 1.1% (n = 300,000); activity-based probe fluorescence polarization;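 active means inhibition above the campaign mean inhibition plus 3 SD, cut at about 35% in these data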;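 further: 0% = GSTO1-1 with DMSO and 100% = wells lacking GSTO1-1 enzyme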
Apaf1 inhib: inhibitors of human Apaf-1 apoptosome, primary screen, biochemical, DEVD-Rh110 fluorescence, uHTS. actives 0.71% (n = 330,000). inhibition, % at 20 µM. reconstituted apoptosome caspase-3 activity. Apoptotic protease-activating factor 1 (Homo sapiens), O14727; active means inhibition of at least 40% at 20 µM;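 further: plate controls were DMSO wells for no effect and DEVD-CHO caspase inhibitor wells for full effect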
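System: Apoptosome proteins | Medium: Hepes pH 7.5 with detergent and BSA | Also added: Cytochrome c trigger plus (Z-DEVD)2-Rh110 caspase-3 substrate | Incubation: 30 min compound preincubation, 50 min activation, room temperature | Detection: Rhodamine 110 fluorescence at Ex 480/Em 540 nm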
PAD4 inh: human PAD4 inhibitors, primary screen, biochemical, fluorescence polarization, 1536-well format. AID 485272, 2010. recombinant PAD4, RCA probe fluorescence polarization. Protein-arginine deiminase type-4 (Homo sapiens), Q9UM07. inhibition, % at 6.36 µM. actives 0.41% (n = 330,000);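 active means percent inhibition above a cutoff equal to the mean of all tested compounds plus 3 SD, cut at about 15% in these data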;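 further: 0% = PAD4 with RCA probe and DMSO and 100% = probe without PAD4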
Apaf-1 inh conf2: Apaf-1 inhibitors, single-dose retest, confirmation, biochemical, fluorescence, DEVD-Rh110, 20 µM; shares compounds with Apaf1 inhib; reconstituted apoptosome, caspase-3 DEVD-Rh110 fluorescence; inhibition, % at 20 µM; actives 25% (n = 1,800); AID 504614, 2011;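 active means mean inhibition of at least 40% at 20 µM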;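 further: plate controls were DMSO wells for no effect and DEVD-CHO caspase inhibitor control wells for full effect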
Rh110 quench: Rh110 fluorescence interference by putative Apaf-1 inhibitors, confirmation, artefact control for Apaf-1 inhibitor project, biochemical, 20 µM | shares compounds with Apaf1 inhib | quenched caspase reaction | 1,800 tested, under 10 active | activation (fluorescence interference), % at 20 µM;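 active means signal rise of 40% or more at 20 µM, treated as a fluorescence artifact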
Fluor interf inh: fluorescence interference of Apaf-1 inhibitor hits, dose response, artefact control for Apaf-1 inhibitor project; fluorescence interference counterscreen, Apaf-1 assay format; IC50, µM; AID 588538, 2011; 460 tested, under 10 active; shares compounds with Apaf1 inhib; call rule not given here
An asterisk follows results filed as active; . = no result given. An excerpt weighted towards active compounds, which were near 2.4% of everything screened.

SMILES	TDP2 absorb	SIAE inh	TCR CD3 inh	GSTO1 inh	Apaf1 inhib	PAD4 inh	Apaf-1 inh conf2	Rh110 quench	others
Cc1[nH]c2ccc(C(=O)NCCCN3CCOCC3)cc2c1C	-11	-6	1	1	2	-5	.	.
CCCCNc1c(-c2ccc(SC(C)CC)cc2)nc2cnccn12 (stereo not given)	.	.	.	.	60*	3	46*	33	Fluor interf inh=>100
O=C1C(=O)c2c(C(=O)c3ccccc3)coc2-c2ccccc21	9	-2	1	32	55*	-13	36	14
O=C(C[C@H]1C[C@H](C(=O)N2CCOCC2)[C@@]2(CCC3CCCC3)c3[nH]c4ccc(Cl)cc4c3CCN2C1=O)NCCCn1ccnc1	2	-3	5	.	58*	-4	24	17
CCCCCCSc1cccc(-c2nc3cc(C)ccn3c2NCc2ccccc2)c1	14	4	-5	0	40*	0	21	11
O=C(CCCCl)NC1=NN(c2ccccc2)C(=O)C1	15	7	-2	19	.	-9	.	.
Cc1cccc(C)c1NC(=O)CN1CCN(CCCC(c2ccc(F)cc2)c2ccc(F)cc2)CC1	2	-10	1	3	51*	1	19	11
COc1ccc(CCNC(=O)CN(C)S(=O)(=O)c2cccc3nsnc23)cc1OC	3	2	0	-2	17	-5	.	.
COc1ccc(N2CCN(Cc3nc4scc(-c5ccccc5)c4c(=O)[nH]3)CC2)cc1	-5	-2	0	2	44*	-4	0	6
O=C(CN1C(=O)C2CC=CCC2C1=O)Nc1nccs1 (stereo not given)	5	1	-5	-1	-10	0	.	.
COC(=O)c1cc(S(=O)(=O)N2CCCC(C)C2)c[nH]1 (stereo not given)	3	0	4	3	-4	-1	.	.
CN(C)CCCNC(=O)C[C@H]1C[C@H](C(=O)N2CCOCC2)[C@@]2(CCC3CCCC3)c3[nH]c4cc(-c5ccco5)ccc4c3CCN2C1=O	6	2	-7	.	67*	8	28	3
CCC(CO)Oc1cc(NCc2ccc(C)c(C)c2)c2ncn(C(C)C)c2c1 (stereo not given)	1	2	6	.	34	-8	.	.
COC(=O)c1ccccc1NC(=O)CN1CCN(c2ccccn2)CC1	-15	-4	4	15	15	-4	.	.
Cc1ccc(-c2csc3ncn(CC#N)c(=O)c23)cc1	10	-4	6	18	1	-3	.	.
O=C(NC1CC2CCCC(C1)N2S(=O)(=O)c1ccccc1)c1ccco1 (stereo not given)	-3	-4	-2	-1	42*	3	2	5
C#CCOCCOCCOCCNc1nc(N2CCN(C(=O)CCCCCCCCCCNC(=O)Cn3cc(C[C@@H](C)O)nn3)CC2)nc(N2CCN(C(=O)CCCCCCCCCCNC(=O)[C@@H]([C@H](C)CC)n3cc(CCCCCN)nn3)CC2)n1	.	.	.	4	54*	0	50*	13	Fluor interf inh=>100
c1ccc(C2(CN3CCNC[C@H]3Cc3cccc4ccccc34)CC2)cc1	-2	9	-1	0	53*	-4	2	5
COc1cccc(-c2nn(-c3ccccc3)cc2C(=O)OCC(=O)Nc2ncc(Cl)cc2Cl)c1	-2	-18	6	-4	14	-2	.	.
CC(=O)Nc1ccc2nc3ccccc3nc2c1	-1	-4	-13	11	50*	-3	9	2
O=C(CCN1C(=O)COc2ccccc21)NCc1cccnc1	-1	0	2	-1	-21	-5	.	.
Cc1ccc(S(=O)(=O)N2CCC3(CC2)OCCN3S(=O)(=O)c2cccs2)cc1	4	-8	12	6	15	4	.	.
COc1ccc(OC)c(Nc2nc(N)nc(-c3cc4ccccc4o3)n2)c1	-10	-3	-11	-2	9	-1	.	.
O=C1CCN(CCc2ccccc2)CCN1CCSc1ccc(Br)cc1	-7	3	4	4	22	-5	.	.
CC(C)C12CN3CCN(CC(C3)/C1=N\NC(=O)Nc1ccccc1)C2	-9	8	5	9	-13	-7	.	.
SMILES	TDP2 absorb	SIAE inh	TCR CD3 inh	GSTO1 inh	Apaf1 inhib	PAD4 inh	Apaf-1 inh conf2	Rh110 quench	others
CC(=O)c1ccc2c(c1)c(C#N)c1ccccc1[n+]2[O-]	-4	-6	-7	.	74*	.	42*	2	Fluor interf inh=>100
C=CCC[C@@H](Cc1ccc(F)cc1)C(=O)OC[C@@H]1CCCN1C(=O)[C@H](CC=C)CC(=O)N[C@H](CO)Cc1ccccc1	-9	2	5	.	43*	0	28	14
CN1CCN(C(=O)c2ccc3c(c2)N(Cc2ccccc2F)C(=O)c2ccccc2S3=O)CC1 (stereo not given)	-3	-2	-1	1	3	-4	.	.
Cc1ccc(NC(=O)CN(C)C(=O)c2ccc3[nH]c4c(c3c2)CC(C)CC4)cc1 (stereo not given)	-6	-3	-4	.	59*	-3	45*	4	Fluor interf inh=>100
Cc1ccn2c(NC3CCCCC3)c(-c3cccc(SC4CCCCC4)c3)nc2c1	4	7	-2	.	40*	-1	16	-8
O=C(NCCO)C(=O)Nc1cc2c3c(c1)CC(=O)N3CCC2	-1	4	-1	-4	1	-1	.	.
CCc1cc2cc(C)ccc2nc1SCC(=O)N1CC(=O)Nc2ccccc21	-3	-11	4	-10	17	-2	.	.
Cn1c(C(=O)N2CCN(c3nc4ccccc4s3)CC2)cc2sccc21	-1	4	-1	-3	41*	-2	33	3
COc1ccc(N2CCN(C(=O)CCNC(=O)c3ccc(C(C)(C)C)cc3)CC2)cc1	4	8	5	4	9	-1	.	.
COc1ccccc1Nc1nnc(SCC(=O)NC2CCCC2)s1	-7	5	2	.	2	-4	.	.
CCc1cc2c(SCC(=O)N3CC(=O)Nc4ccccc43)ncnc2s1	9	-3	2	4	55*	-2	20	7
